≈ marks a conversion by molar mass, not a printed value.
What was measured:
Format in all cases: functional
Streptococcus pneumoniae [1] = test: Antimicrobial activity against drug-susceptible Streptococcus pneumoniae 2 after 20 hrs by agar dilution method; settings: Streptococcus pneumoniae, 20 h; read-out: MIC
How it was run: (§1)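 Streptococci, H. influenzae and M. catarrhalis were precultured on blood agar plates. Suspensions of about 10⁶ CFU/ml were inoculated onto sensitivity disk agar supplemented with 5% horse blood and incubated at 37 °C for 20 h. MIC was read as the lowest drug concentration with no visible growth.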

Streptococcus pneumoniae [2] = test: Antimicrobial activity against Streptococcus pneumoniae 10 expressing mefA after 20 hrs by agar dilution method; settings: Streptococcus pneumoniae, 20 h; read-out: MIC; how it was run: as §1
Streptococcus pneumoniae [3] = test: Antimicrobial activity against Streptococcus pneumoniae 5 constitutively expressing ermB/mefA after 20 hrs by agar dilution method; settings: Streptococcus pneumoniae, 20 h; read-out: MIC; how it was run: as §1
Staphylococcus aureus [4] = test: Antimicrobial activity against Staphylococcus aureus 5 expressing inducible ermB after 20 hrs by agar dilution method; settings: Staphylococcus aureus, 20 h; read-out: MIC
How it was run: (§2)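 Agar dilution MIC. S. aureus seed culture was grown in sensitivity test broth. Cell suspension (about 10⁶ CFU/ml) was inoculated onto sensitivity disk agar with 5% horse blood and incubated at 37 °C for 20 h. MIC was the lowest drug concentration that prevented visible growth.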

Streptococcus pyogenes [5] = test: Antimicrobial activity against Streptococcus pyogenes 2 constitutively expressing ermB after 20 hrs by agar dilution method; how it was run: as §1
Streptococcus pyogenes [6] = test: Antimicrobial activity against drug-susceptible Streptococcus pyogenes 1 after 20 hrs by agar dilution method; settings: Streptococcus pyogenes, 20 h; read-out: MIC; how it was run: as §1
Streptococcus pneumoniae [7] = test: Antimicrobial activity against Streptococcus pneumoniae 7 expressing inducible ermB after 20 hrs by agar dilution method; settings: Streptococcus pneumoniae, 20 h; read-out: MIC; how it was run: as §1
Staphylococcus aureus [8] = test: Antimicrobial activity against drug-susceptible Staphylococcus aureus 3 after 20 hrs by agar dilution method; settings: Staphylococcus aureus, 20 h; read-out: MIC; how it was run: as §2
Haemophilus influenzae [9] = test: Antimicrobial activity against drug-susceptible Haemophilus influenzae 2 after 20 hrs by agar dilution method; settings: Haemophilus influenzae, 20 h; read-out: MIC; how it was run: as §1
Staphylococcus aureus [10] = test: Antimicrobial activity against drug-susceptible Staphylococcus aureus 209P JC-1 after 20 hrs by agar dilution method; settings: Staphylococcus aureus, 209P, 20 h; read-out: MIC; how it was run: as §2
Haemophilus influenzae [11] = test: Antimicrobial activity against drug-susceptible Haemophilus influenzae 4 after 20 hrs by agar dilution method; settings: Haemophilus influenzae, 20 h; read-out: MIC; how it was run: as §1
Streptococcus pneumoniae [12] = test: Antimicrobial activity against Streptococcus pneumoniae 6 constitutively expressing ermB after 20 hrs by agar dilution method; settings: Streptococcus pneumoniae, 20 h; read-out: MIC; how it was run: as §1
Staphylococcus aureus [13] = test: Antimicrobial activity against Staphylococcus aureus 6 expressing inducible ermB after 20 hrs by agar dilution method; how it was run: as §2
Haemophilus influenzae [14] = test: Antimicrobial activity against drug-susceptible Haemophilus influenzae 3 after 20 hrs by agar dilution method; settings: Haemophilus influenzae, 20 h; read-out: MIC; how it was run: as §1
Haemophilus influenzae [15] = test: Antimicrobial activity against drug-susceptible Haemophilus influenzae 1 after 20 hrs by agar dilution method; settings: Haemophilus influenzae, 20 h; read-out: MIC; how it was run: as §1
Staphylococcus aureus [16] = test: Antimicrobial activity against drug-susceptible Staphylococcus aureus 2 after 20 hrs by agar dilution method; settings: Staphylococcus aureus, 20 h; read-out: MIC; how it was run: as §2
Streptococcus pneumoniae [17] = test: Antimicrobial activity against Streptococcus pneumoniae 9 expressing mefA after 20 hrs by agar dilution method; settings: Streptococcus pneumoniae, 20 h; read-out: MIC; how it was run: as §1
Streptococcus pyogenes [18] = test: Antimicrobial activity against Streptococcus pyogenes 3 expressing mefA after 20 hrs by agar dilution method; settings: Streptococcus pyogenes, 20 h; read-out: MIC; how it was run: as §1
Streptococcus pneumoniae [19] = test: Antimicrobial activity against drug-susceptible Streptococcus pneumoniae DP1 Type1 after 20 hrs by agar dilution method; settings: Streptococcus pneumoniae, 20 h; read-out: MIC; how it was run: as §1
Streptococcus pneumoniae [20] = test: Antimicrobial activity against Streptococcus pneumoniae 8 expressing inducible ermB after 20 hrs by agar dilution method; settings: Streptococcus pneumoniae, 20 h; read-out: MIC; how it was run: as §1
Staphylococcus aureus [21] = test: Antimicrobial activity against Staphylococcus aureus 4 constitutively expressing ermA after 20 hrs by agar dilution method; how it was run: as §2
Moraxella catarrhalis [22] = test: Antimicrobial activity against drug-susceptible Moraxella catarrhalis 2 after 20 hrs by agar dilution method; settings: Moraxella catarrhalis, 20 h; read-out: MIC; how it was run: as §1
Moraxella catarrhalis [23] = test: Antimicrobial activity against drug-susceptible Moraxella catarrhalis 1 after 20 hrs by agar dilution method; settings: Moraxella catarrhalis, 20 h; read-out: MIC; how it was run: as §1

MIC (Streptococcus pneumoniae [1]) [µg/mL]	MIC (Streptococcus pneumoniae [2]) [µg/mL]	MIC (Streptococcus pneumoniae [3]) [µg/mL]	MIC (Staphylococcus aureus [4]) [µg/mL]	MIC (Streptococcus pyogenes [5]) [µg/mL]	MIC (Streptococcus pyogenes [6]) [µg/mL]	MIC (Streptococcus pneumoniae [7]) [µg/mL]	MIC (Staphylococcus aureus [8]) [µg/mL]	MIC (Haemophilus influenzae [9]) [µg/mL]	MIC (Staphylococcus aureus [10]) [µg/mL]	MIC (Haemophilus influenzae [11]) [µg/mL]	MIC (Staphylococcus aureus [13]) [µg/mL]	MIC (Haemophilus influenzae [14]) [µg/mL]	MIC (Haemophilus influenzae [15]) [µg/mL]	MIC (Staphylococcus aureus [16]) [µg/mL]	MIC (Streptococcus pneumoniae [17]) [µg/mL]	MIC (Streptococcus pyogenes [18]) [µg/mL]	MIC (Streptococcus pneumoniae [19]) [µg/mL]	MIC (Streptococcus pneumoniae [20]) [µg/mL]	MIC (Staphylococcus aureus [21]) [µg/mL]	SMILES	further results
0.25 (≈ 0.259 µM)	0.25 (≈ 0.259 µM)	> 128	0.25 (≈ 0.259 µM)	> 128	0.13 (≈ 0.135 µM)	16 (≈ 16.6 µM)	0.25 (≈ 0.259 µM)	0.5 (≈ 0.519 µM)	0.25 (≈ 0.259 µM)	4 (≈ 4.15 µM)	0.5 (≈ 0.519 µM)	2 (≈ 2.07 µM)	8 (≈ 8.3 µM)	1 (≈ 1.04 µM)	0.25 (≈ 0.259 µM)	0.5 (≈ 0.519 µM)	0.13 (≈ 0.135 µM)	16 (≈ 16.6 µM)	> 128	CCOC(=O)[C@H]1[C@H](C)O[C@@H](O[C@H]2[C@H](N(C)C)[C@@H](O)[C@H](O[C@H]3[C@@H](CC=O)C[C@@H](C)[C@@H](O)CN(CCCCc4ccccc4)CCCNC(=O)C[C@@H](OC(=O)CC)[C@@H]3OC)O[C@@H]2C)C[C@@]1(C)OC(C)=O	MIC (Streptococcus pneumoniae [12]): > 128 µg/mL; MIC (Moraxella catarrhalis [22]): 0.25 µg/mL (≈ 0.259 µM); MIC (Moraxella catarrhalis [23]): 0.13 µg/mL (≈ 0.135 µM)
16 (≈ 21.1 µM)	32 (≈ 42.2 µM)	> 128	64 (≈ 84.3 µM)	> 128	16 (≈ 21.1 µM)	> 128	64 (≈ 84.3 µM)	8 (≈ 10.5 µM)	64 (≈ 84.3 µM)	128 (≈ 169 µM)	64 (≈ 84.3 µM)	64 (≈ 84.3 µM)	64 (≈ 84.3 µM)	32 (≈ 42.2 µM)	32 (≈ 42.2 µM)	128 (≈ 169 µM)	16 (≈ 21.1 µM)	> 128	> 128	CCC(=O)O[C@@H]1CC(=O)NCCCN(CCCc2ccnc3ccccc23)C[C@H](O)[C@H](C)C[C@H](CC=O)[C@H](O[C@@H]2O[C@H](C)[C@@H](O)[C@H](N(C)C)[C@H]2O)[C@H]1OC	MIC (Streptococcus pneumoniae [12]): > 128 µg/mL; MIC (Moraxella catarrhalis [22]): 8 µg/mL (≈ 10.5 µM); MIC (Moraxella catarrhalis [23]): 8 µg/mL (≈ 10.5 µM)
0.25 (≈ 0.248 µM)	0.25 (≈ 0.248 µM)	> 128	0.5 (≈ 0.496 µM)	> 128	0.25 (≈ 0.248 µM)	8 (≈ 7.94 µM)	0.5 (≈ 0.496 µM)	2 (≈ 1.99 µM)	0.5 (≈ 0.496 µM)	8 (≈ 7.94 µM)	1 (≈ 0.993 µM)	4 (≈ 3.97 µM)	> 128	1 (≈ 0.993 µM)	0.5 (≈ 0.496 µM)	0.25 (≈ 0.248 µM)	0.25 (≈ 0.248 µM)	32 (≈ 31.8 µM)	> 128	CCOC(=O)[C@H]1[C@H](C)O[C@@H](O[C@H]2[C@H](N(C)C)[C@@H](O)[C@H](O[C@H]3[C@@H](CC=O)C[C@@H](C)[C@@H](OC(C)=O)CN(CCCCc4ccccc4)CCCOC(=O)C[C@@H](OC(=O)CC)[C@@H]3OC)O[C@@H]2C)C[C@@]1(C)OC(C)=O	MIC (Moraxella catarrhalis [22]): 0.5 µg/mL (≈ 0.496 µM); MIC (Moraxella catarrhalis [23]): 0.25 µg/mL (≈ 0.248 µM)
0.13 (≈ 0.135 µM)	0.13 (≈ 0.135 µM)	> 128	0.25 (≈ 0.259 µM)	> 128	0.06 (≈ 0.0622 µM)	4 (≈ 4.14 µM)	0.25 (≈ 0.259 µM)	1 (≈ 1.04 µM)	0.25 (≈ 0.259 µM)	8 (≈ 8.29 µM)	0.5 (≈ 0.518 µM)	4 (≈ 4.14 µM)	16 (≈ 16.6 µM)	1 (≈ 1.04 µM)	0.25 (≈ 0.259 µM)	0.13 (≈ 0.135 µM)	0.13 (≈ 0.135 µM)	16 (≈ 16.6 µM)	> 128	CCOC(=O)[C@H]1[C@H](C)O[C@@H](O[C@H]2[C@H](N(C)C)[C@@H](O)[C@H](O[C@H]3[C@@H](CC=O)C[C@@H](C)[C@@H](O)CN(CCCCc4ccccc4)CCCOC(=O)C[C@@H](OC(=O)CC)[C@@H]3OC)O[C@@H]2C)C[C@@]1(C)OC(C)=O	MIC (Moraxella catarrhalis [22]): 0.25 µg/mL (≈ 0.259 µM); MIC (Moraxella catarrhalis [23]): 0.13 µg/mL (≈ 0.135 µM)
